Test results published in ChEMBL document CHEMBL1145590, “Discovery and initial SAR of arylsulfonylpiperazine inhibitors of 11beta-hydroxysteroid dehydrogenase type 1 (11beta-HSD1)” (Bioorg Med Chem Lett, 2008).

How the values were obtained:
[1] = molecular target: T1, 11-beta-hydroxysteroid dehydrogenase 1 (Homo sapiens, UniProt P28845)
[2] = molecular target: T1, 11-beta-hydroxysteroid dehydrogenase 1; remark: listed apart in the source
[3] = molecular target: 11-beta-hydroxysteroid dehydrogenase 1 (Mus musculus, UniProt P50172); assay: Inhibition of mouse recombinant 11beta-HSD1 assessed as conversion of [3H]cortisone to [3H]cortisol by SPA assay
[4] = Clearance in rat; format: ADME, organism-based; conditions: in vivo
[5] = Metabolic stability in human liver microsomes after 10 mins; format: ADME, Microsome; conditions: read-out: Stability
Method in brief: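 Test compound incubated with human liver microsomes. Percent parent remaining measured at 10 min.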

[6] = Oral bioavailability in rat; format: ADME, organism-based; conditions: in vivo
[7] = molecular target: T2, 11-beta-hydroxysteroid dehydrogenase type 2 (Homo sapiens, UniProt P80365); assay: Inhibition of 11beta-HSD2
T2 sequence (P80365 whole entry): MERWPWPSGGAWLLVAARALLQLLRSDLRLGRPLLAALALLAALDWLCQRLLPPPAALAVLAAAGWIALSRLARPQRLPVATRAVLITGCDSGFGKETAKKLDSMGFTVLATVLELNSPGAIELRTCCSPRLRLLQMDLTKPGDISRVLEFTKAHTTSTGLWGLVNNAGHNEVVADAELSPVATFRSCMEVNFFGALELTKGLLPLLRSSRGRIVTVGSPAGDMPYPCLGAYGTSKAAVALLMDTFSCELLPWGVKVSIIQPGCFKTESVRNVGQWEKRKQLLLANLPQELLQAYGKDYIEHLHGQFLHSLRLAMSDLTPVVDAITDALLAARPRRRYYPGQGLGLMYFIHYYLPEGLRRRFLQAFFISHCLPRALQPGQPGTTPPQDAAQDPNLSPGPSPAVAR

T1 sequence (P28845 whole entry): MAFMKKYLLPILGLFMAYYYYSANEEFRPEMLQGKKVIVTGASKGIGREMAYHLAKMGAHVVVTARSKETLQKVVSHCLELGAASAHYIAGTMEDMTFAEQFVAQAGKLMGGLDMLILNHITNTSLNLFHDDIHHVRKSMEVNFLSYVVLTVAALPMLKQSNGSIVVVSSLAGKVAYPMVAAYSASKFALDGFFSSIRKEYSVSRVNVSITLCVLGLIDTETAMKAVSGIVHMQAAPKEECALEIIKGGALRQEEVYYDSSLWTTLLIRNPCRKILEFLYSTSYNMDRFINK
11-beta-hydroxysteroid dehydrogenase 1 (Mus musculus, UniProt P50172), sequence (P50172 whole entry): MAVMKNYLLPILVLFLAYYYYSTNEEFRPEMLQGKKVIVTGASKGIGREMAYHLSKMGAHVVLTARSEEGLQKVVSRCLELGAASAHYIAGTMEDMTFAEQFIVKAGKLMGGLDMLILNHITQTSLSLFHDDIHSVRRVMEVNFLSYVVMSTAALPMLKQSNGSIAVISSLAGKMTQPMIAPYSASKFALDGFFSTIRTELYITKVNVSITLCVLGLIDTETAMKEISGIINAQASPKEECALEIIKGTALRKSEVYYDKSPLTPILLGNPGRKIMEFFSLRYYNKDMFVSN

Cc1ccc(S(=O)(=O)N2CCN(c3ncccc3Cl)CC2)cc1
IC50 [1]: > 1000 nM
IC50 [2]: 117 nM
IC50 [3]: 146 nM

O=S(=O)(c1ccc2ccccc2c1)N1CCN(c2ncccc2C(F)(F)F)CC1
IC50 [3]: 11 nM

O=S(=O)(c1ccccc1)N1CCN(c2ncccc2C(F)(F)F)CC1
IC50 [1]: 724 nM
IC50 [2]: 45 nM
IC50 [3]: 122 nM

O=S(=O)(c1cccc(C(F)(F)F)c1)N1CCN(c2ncccc2C(F)(F)F)CC1
IC50 [1]: > 1000 nM
IC50 [2]: 64 nM
IC50 [3]: 53 nM

N#Cc1ccc(S(=O)(=O)N2CCN(c3ncccc3C(F)(F)F)CC2)cc1
IC50 [1]: 978 nM
IC50 [2]: 50 nM
IC50 [3]: 546 nM

CC1CN(c2ncccc2C(F)(F)F)CCN1S(=O)(=O)c1ccc(C(C)(C)C)cc1 (stereo not given)
IC50 [1]: 632 nM
IC50 [2]: 9 nM
IC50 [3]: 4 nM

Cc1ccc(S(=O)(=O)N2CCN(c3ncccc3C)CC2)cc1
IC50 [1]: > 1000 nM
IC50 [2]: 152 nM
IC50 [3]: 240 nM

CC(C)(C)c1ccc(S(=O)(=O)N2CCN(c3ccc([N+](=O)[O-])cc3)CC2)cc1
IC50 [1]: 247 nM
clearance [4]: 16.7 mL/min/kg
IC50 [2]: 10 nM
IC50 [3]: 161 nM
remaining at 10 min [5]: 90%
bioavailability [6]: 7%

CCc1ccc(S(=O)(=O)N2CCN(c3ncccc3C(F)(F)F)CC2)cc1
IC50 [1]: 510 nM
IC50 [2]: 18 nM
IC50 [3]: 53 nM

C[C@H]1CN(c2ncccc2C(F)(F)F)CCN1S(=O)(=O)c1ccc(C(C)(C)C)cc1
IC50 [1]: 569 nM
IC50 [2]: 9 nM
IC50 [3]: 17 nM

COc1ccc(S(=O)(=O)N2CCN(c3ncccc3C(F)(F)F)CC2)cc1
IC50 [1]: 456 nM
IC50 [2]: 19 nM
IC50 [3]: 32 nM

CC(C)(C)c1ccc(S(=O)(=O)N2CCN(c3ncccc3C(F)(F)F)CC2)cc1
remaining at 10 min [5]: 61%

O=[N+]([O-])c1ccc(S(=O)(=O)N2CCN(c3ncccc3C(F)(F)F)CC2)cc1
IC50 [1]: 922 nM
IC50 [2]: 37 nM
IC50 [3]: 311 nM

O=C(c1ccccc1)N1CCN(c2ncccc2C(F)(F)F)CC1
IC50 [1]: > 1000 nM
IC50 [2]: 262 nM
IC50 [3]: > 1000 nM

Cc1ccc(S(=O)(=O)N2CCN(c3ncccc3C#N)CC2)cc1
IC50 [1]: > 1000 nM
IC50 [2]: 628 nM

C[C@@H]1CN(c2ncccc2C(F)(F)F)CCN1S(=O)(=O)c1ccc(C(C)(C)C)cc1
IC50 [1]: 762 nM
IC50 [2]: 11 nM
IC50 [3]: 4 nM

Cc1ccc(S(=O)(=O)N2CCN(c3ccccn3)CC2)cc1
IC50 [1]: > 1000 nM
IC50 [2]: > 1000 nM
IC50 [3]: > 1000 nM

O=S(=O)(c1cccc2ccccc12)N1CCN(c2ncccc2C(F)(F)F)CC1
IC50 [1]: 329 nM
IC50 [2]: 13 nM
IC50 [3]: 80 nM

CCC1CN(c2ncccc2C(F)(F)F)CCN1S(=O)(=O)c1ccc(C(C)(C)C)cc1 (stereo not given)
IC50 [1]: > 1000 nM
IC50 [2]: 17 nM
IC50 [3]: 6 nM

FC(F)(F)c1cccnc1N1CCN(Cc2ccccc2)CC1
IC50 [1]: 1930 nM
IC50 [2]: 550 nM
IC50 [3]: > 1000 nM

Cc1ccc(S(=O)(=O)N2CCN(c3ncccc3C(F)(F)F)CC2)cc1
IC50 [1]: 461 nM
IC50 [2]: 16 nM
IC50 [3]: 32 nM
IC50 [7]: > 10000 nM

CC(C)(C)c1ccc(S(=O)(=O)N2CCN(c3ccccc3F)CC2)cc1
IC50 [1]: > 1000 nM
IC50 [2]: 106 nM
IC50 [3]: 98 nM
